From ChEMBL document CHEMBL1149127, “Synthesis and antitubulin activity of N1- and N4-substituted 3,5-dinitro sulfanilamides against African trypanosomes and Leishmania” (J Med Chem, 2004)

What was measured:
[1] = system: Trypanosoma brucei; experiment: microbe, parasite or virus in culture; type: functional, organism-based
[2] = system: Leishmania donovani; experiment: Inhibitory concentration against Leishmania donovani axenic amastigotes was determined in vitro; type: functional, organism-based
[3] = system: J774; experiment: In vitro cytotoxicity against mouse J774 macrophages.; type: functional, cell-based
[4] = system: PC-3; experiment: In vitro cytotoxicity against mouse PC3 prostate cancer cell line.; type: functional, cell-based; conditions: Homo sapiens
[5] = system: Leishmania donovani; experiment: Inhibition percentage of Leishmanial tubulin assembly at a concentration of 10 uM.
In short: (§1)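 Leishmanial tubulin turbidity assay. Compounds added in 50% DMSO. Assembly started on ice by adding cold GTP in 25% DMSO. Turbidity followed at 351 nm while warming to 30 °C. Single-concentration tests run at 10 µM.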

[6] = biological target: Tubulin (Sus scrofa) (UniProt P02554+P02550); experiment: Inhibition of porcine brain tubulin assembly at 40 uM
In short: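 Porcine brain tubulin purified by DEAE-Sepharose and a warm assembly cycle. Compound at 40 µM added in 100% DMSO. Assembly started on ice with cold GTP in water. Turbidity read at 351 nm while warming to 37 °C. Percent inhibition determined.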

[7] = Tested for toxicity against mice by intraperitoneal administration; No signs of toxicity; conditions: mouse, in vivo, ip
[8] = system: Mus musculus; experiment: Tested against Trypanosoma brucei strain ST1B 795 in mice as cured to tested at 20 mg/kg/day administered intraperitoneally; 0/4; type: functional; conditions: route intraperitoneal
[9] = Inhibition of Leishmanial tubulin assembly; parameters: species or system Leishmania donovani
In short: as §1

[10] = system: Mus musculus; experiment: Average survival time for mice infected with Trypanosoma brucei ST1B 795 when treated with 20 mg/kg administered intraperitoneally; type: functional; conditions: route intraperitoneal
In short: (§2)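 Female NMRI mice (20-25 g) were infected ip with 10⁴ T. b. brucei STIB 795 bloodstream forms and randomly assigned to groups of four. Starting 4 days after infection, 20 mg/kg was given ip for 4 consecutive days. Vehicle was DMSO diluted with water, with final DMSO below 10%. Day of death was recorded for each mouse.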

[11] = system: Tubulin (Leishmania donovani); experiment: Inhibition percentage of Leishmanial tubulin assembly at a concentration of 10 uM
[12] = system: Mus musculus; experiment: Average survival time for mice infected with Trypanosoma brucei ST1B 795 when treated with 20 mg/kg administered i.p.; type: functional; conditions: route intraperitoneal
In short: as §2

Chain of Tubulin (Sus scrofa) (P02550 whole entry, looked up): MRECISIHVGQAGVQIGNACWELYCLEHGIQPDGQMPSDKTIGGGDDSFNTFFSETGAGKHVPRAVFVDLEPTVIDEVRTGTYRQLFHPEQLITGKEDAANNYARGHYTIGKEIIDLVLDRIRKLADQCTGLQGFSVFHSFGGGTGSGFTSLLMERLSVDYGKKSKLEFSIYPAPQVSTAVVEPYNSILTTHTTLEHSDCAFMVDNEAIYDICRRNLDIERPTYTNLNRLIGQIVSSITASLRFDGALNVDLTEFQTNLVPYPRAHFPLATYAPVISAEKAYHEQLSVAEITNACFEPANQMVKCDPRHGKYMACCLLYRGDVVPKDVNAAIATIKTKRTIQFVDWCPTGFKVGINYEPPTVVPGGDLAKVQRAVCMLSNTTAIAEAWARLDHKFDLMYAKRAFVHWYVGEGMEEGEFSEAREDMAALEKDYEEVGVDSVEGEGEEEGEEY
Chain of Tubulin (Sus scrofa) (P02554 whole entry, looked up): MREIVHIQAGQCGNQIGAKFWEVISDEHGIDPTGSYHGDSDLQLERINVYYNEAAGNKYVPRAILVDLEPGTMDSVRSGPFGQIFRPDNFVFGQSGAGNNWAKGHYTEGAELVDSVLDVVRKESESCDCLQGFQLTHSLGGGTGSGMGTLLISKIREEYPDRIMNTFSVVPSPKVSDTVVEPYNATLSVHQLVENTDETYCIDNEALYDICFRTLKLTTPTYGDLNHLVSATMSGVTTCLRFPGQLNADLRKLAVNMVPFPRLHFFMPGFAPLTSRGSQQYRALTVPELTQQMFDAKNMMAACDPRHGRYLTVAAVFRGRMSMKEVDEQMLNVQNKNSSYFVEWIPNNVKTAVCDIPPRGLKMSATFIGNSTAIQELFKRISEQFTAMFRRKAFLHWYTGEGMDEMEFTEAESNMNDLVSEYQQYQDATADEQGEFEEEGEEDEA

Compound | IC50 [1] [µM] | IC50 [2] [µM] | IC50 [3] [µM] | IC50 [4] [µM] | inhibition [5] [%] | inhibition [6] [%] | also measured
CCCN(CCC)c1c([N+](=O)[O-])cc(S(=O)(=O)NC2CC2)cc1[N+](=O)[O-] | 3.4 | 43 | – | – | – | – | –
CCCN(CCC)c1c([N+](=O)[O-])cc(S(=O)(=O)N(C)c2ccccc2)cc1[N+](=O)[O-] | 1 | 21 | 11 | > 100 | < 20 | – | –
CCCN(CCC)c1c([N+](=O)[O-])cc(S(=O)(=O)Nc2cccc(C)c2)cc1[N+](=O)[O-] | 1.9 | 23 | 16 | 25 | < 20 | < 20 | –
N=C(N)c1ccc(OCCCCCOc2ccc(C(=N)N)cc2)cc1 [PENTAMIDINE] | 0.013 | – | – | – | – | – | –
CCCNS(=O)(=O)c1cc([N+](=O)[O-])c(N(CCC)CCC)c([N+](=O)[O-])c1 | 8.9 | 54 | – | – | < 20 | – | –
CCCCN(CCCC)S(=O)(=O)c1cc([N+](=O)[O-])c(N(CCC)CCC)c([N+](=O)[O-])c1 | 38 | 48 | – | – | – | – | –
CCCN(CCC)c1c([N+](=O)[O-])cc(S(=O)(=O)Nc2ccc(OC)cc2)cc1[N+](=O)[O-] | 19 | 32 | 15 | 31 | < 20 | < 20 | Dose [7]: No signs of toxicity; Activity [8]: 0
CCCCN(CCCC)c1c([N+](=O)[O-])cc(S(=O)(=O)Nc2ccccc2)cc1[N+](=O)[O-] | 0.12 | 2.6 | 12 | 13 | 104 | < 20 | Dose [7]: 20 mg/kg; IC50 [9]: 6.9 µM; Activity [8]: 0; Survival [10]: 8 days
CCCN(CCC)c1c([N+](=O)[O-])cc(S(=O)(=O)N(CC)CC)cc1[N+](=O)[O-] | 8.3 | 27 | – | – | – | – | –
CCCN(CCC)c1c([N+](=O)[O-])cc(S(=O)(=O)NC)cc1[N+](=O)[O-] | 5.3 | > 100 | – | – | < 20 | < 20 | –
CCCN(CCC)c1c([N+](=O)[O-])cc(S(=O)(=O)Nc2cccc(Cl)c2)cc1[N+](=O)[O-] | 2.1 | 5.5 | 8.7 | 18 | 57 | < 20 | –
CCCCCCNS(=O)(=O)c1cc([N+](=O)[O-])c(N(CCC)CCC)c([N+](=O)[O-])c1 | 15 | 26 | – | – | – | – | –
CCCN(CCC)c1c([N+](=O)[O-])cc(S(=O)(=O)NC(C)C)cc1[N+](=O)[O-] | 4.1 | > 100 | – | – | – | – | –
CCCCCNS(=O)(=O)c1cc([N+](=O)[O-])c(N(CCC)CCC)c([N+](=O)[O-])c1 | 17 | 43 | – | – | – | – | –
CCCN(CCC)c1c([N+](=O)[O-])cc(S(=O)(=O)N(c2ccccc2)c2ccccc2)cc1[N+](=O)[O-] | 7 | > 100 | > 100 | > 100 | – | – | –
CCCN(CCC)c1c([N+](=O)[O-])cc(S(=O)(=O)Nc2cc(Cl)cc(Cl)c2)cc1[N+](=O)[O-] | 8 | 3.7 | 5.1 | 11 | 102 | < 20 | IC50 [9]: 5.8 µM
CCCCNS(=O)(=O)c1cc([N+](=O)[O-])c(N(CCC)CCC)c([N+](=O)[O-])c1 | 12 | 50 | – | – | – | < 20 | –

Compound | IC50 [1] [µM] | IC50 [2] [µM] | IC50 [3] [µM] | IC50 [4] [µM] | inhibition [5] [%] | inhibition [6] [%] | also measured
CCCN(CCC)c1c([N+](=O)[O-])cc(S(=O)(=O)N2CCOCC2)cc1[N+](=O)[O-] | > 100 | > 100 | – | – | – | – | –
CCCN(CCC)c1c([N+](=O)[O-])cc(S(=O)(=O)NC2CCCC2)cc1[N+](=O)[O-] | 11 | 50 | – | – | – | – | Dose [7]: No signs of toxicity; inhibition [11]: < 20%; Activity [8]: 0
COc1cc2cc(c1Cl)N(C)C(=O)C[C@H](OC(=O)C(C)C)[C@]1(C)O[C@@H]1[C@H](C)[C@@H]1C[C@@](O)(NC(=O)O1)[C@H](OC)/C=C/C=C(\C)C2 [ANSAMITOCIN P3] | – | – | 0.00047 | 6e-05 | – | – | –
CCCN(CCC)c1c([N+](=O)[O-])cc(S(=O)(=O)Nc2ccc(C)cc2)cc1[N+](=O)[O-] | 13 | 32 | 11 | 21 | < 20 | < 20 | –
CCCN(CCC)c1c([N+](=O)[O-])cc(S(=O)(=O)Nc2cccc(OC)c2)cc1[N+](=O)[O-] | 1.3 | 8.1 | 25 | 36 | 39 | < 20 | –
CCCN(CCC)c1c([N+](=O)[O-])cc(S(=O)(=O)N(C)C)cc1[N+](=O)[O-] | 5.8 | > 100 | – | – | – | – | –
CCCN(CCC)c1c([N+](=O)[O-])cc(S(N)(=O)=O)cc1[N+](=O)[O-] [ORYZALIN] | 12 | 65 | 44 | 56 | – | – | –
CCCN(CCC)c1c([N+](=O)[O-])cc(S(=O)(=O)N2CCCC2)cc1[N+](=O)[O-] | 6.5 | 47 | – | – | – | – | –
CCCN(CCC)c1c([N+](=O)[O-])cc(S(=O)(=O)Nc2ccc(Cl)c(Cl)c2)cc1[N+](=O)[O-] | 7.9 | 5 | 7.2 | 15 | < 20 | < 20 | –
CCCN(CCC)c1c([N+](=O)[O-])cc(S(=O)(=O)Nc2ccccc2)cc1[N+](=O)[O-] | 0.41 | 5 | 28 | 31 | 89 | 14 | Dose [7]: 20 mg/kg; IC50 [9]: 6.7 µM; Activity [8]: 0; Survival [12]: 8 days
CCCN(CCC)c1c([N+](=O)[O-])cc(S(=O)(=O)NCC)cc1[N+](=O)[O-] | 5.4 | > 100 | – | – | – | – | –
CCN(CC)c1c([N+](=O)[O-])cc(S(=O)(=O)Nc2ccccc2)cc1[N+](=O)[O-] | 2.8 | 11 | 48 | 56 | < 20 | < 20 | –
CCCN(CCC)c1c([N+](=O)[O-])cc(S(=O)(=O)Nc2ccccn2)cc1[N+](=O)[O-] | 9.2 | 60 | 45 | – | – | – | –
CCCN(CCC)c1c([N+](=O)[O-])cc(S(=O)(=O)Nc2ccc(Cl)cc2)cc1[N+](=O)[O-] | 13 | 13 | 10 | 16 | < 20 | < 20 | –
CCCN(CCC)c1c([N+](=O)[O-])cc(S(=O)(=O)N(CCC)CCC)cc1[N+](=O)[O-] | 17 | 55 | – | – | – | – | –
Cc1ccc(C(=O)Nc2ccc(S(=O)(=O)O)c3cc(S(=O)(=O)O)cc(S(=O)(=O)O)c23)cc1NC(=O)c1cccc(NC(=O)Nc2cccc(C(=O)Nc3cc(C(=O)Nc4ccc(S(=O)(=O)O)c5cc(S(=O)(=O)O)cc(S(=O)(=O)O)c45)ccc3C)c2)c1 [SURAMIN] | 0.21 | – | – | – | – | – | –
CCCCCCN(CCCCCC)S(=O)(=O)c1cc([N+](=O)[O-])c(N(CCC)CCC)c([N+](=O)[O-])c1 | > 50 | > 100 | – | – | – | – | –
